Tests used:
[1] = test system: Acinetobacter baumannii; assay: Synergistic antibacterial activity against ADC deleted Acinetobacter baumannii assessed as meropenem MIC at 4 ug/ml by broth microdilution method; format: functional; conditions: dose 4 µg/ml
[2] = test system: Klebsiella pneumoniae; assay: Synergistic antibacterial activity against Klebsiella pneumoniae 729/1679 producing KPC-3 assessed as cefepime MIC at 8 ug/ml by broth microdilution method; format: functional; conditions: dose 8 µg/ml
Outline: (§1)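 Broth microdilution per CLSI guidelines, using custom frozen panels. […] Each partner drug was also tested alone. MICs were run in triplicate and the modal value is reported.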

[3] = test system: Klebsiella pneumoniae; assay: Synergistic antibacterial activity against Klebsiella pneumoniae NY BS producing OXA-232 assessed as cefepime MIC at 8 ug/ml by broth microdilution method; format: functional; conditions: dose 8 µg/ml
[4] = test system: Acinetobacter baumannii; assay: Synergistic antibacterial activity against Acinetobacter baumannii PR420 producing OXA-23/24/40 assessed as meropenem MIC at 8 ug/ml by broth microdilution method; format: functional; conditions: dose 8 µg/ml
[5] = test system: Acinetobacter baumannii; assay: Synergistic antibacterial activity against Acinetobacter baumannii PR408 producing OXA-24/40 assessed as cefepime MIC at 8 ug/ml by broth microdilution method; format: functional; conditions: dose 8 µg/ml
[6] = test system: Pseudomonas aeruginosa; assay: Synergistic antibacterial activity against Pseudomonas aeruginosa 795 assessed as cefepime MIC at 4 ug/ml by broth microdilution method; format: functional; conditions: dose 4 µg/ml
[7] = test system: Escherichia coli; assay: Synergistic antibacterial activity against Escherichia coli DH10B assessed as cefepime MIC at 4 ug/ml by broth microdilution method; format: functional; conditions: dose 4 µg/ml
[8] = test system: Pseudomonas aeruginosa; assay: Synergistic antibacterial activity against Pseudomonas aeruginosa CL232 assessed as cefepime MIC at 8 ug/ml by broth microdilution method; format: functional; conditions: dose 8 µg/ml
[9] = test system: Pseudomonas aeruginosa; assay: Synergistic antibacterial activity against Pseudomonas aeruginosa 776 assessed as meropenem MIC at 4 ug/ml by broth microdilution method; format: functional; conditions: dose 4 µg/ml
[10] = test system: Acinetobacter baumannii; assay: Synergistic antibacterial activity against ADC deleted Acinetobacter baumannii transfected with pWH1266 producing OXA-24/40 assessed as cefepime MIC at 4 ug/ml by broth microdilution method; format: functional; conditions: dose 4 µg/ml
[11] = test system: Escherichia coli; assay: Synergistic antibacterial activity against Escherichia coli DH10B transfected with pBR322-catI-KPC-2 assessed as cefepime MIC at 8 ug/ml by broth microdilution method; format: functional; conditions: dose 8 µg/ml; outline: as §1
[12] = test system: Acinetobacter baumannii; assay: Synergistic antibacterial activity against Acinetobacter baumannii PR319 producing OXA-23/24/40 assessed as meropenem MIC at 4 ug/ml by broth microdilution method; format: functional; conditions: dose 4 µg/ml
[13] = test system: Acinetobacter baumannii; assay: Synergistic antibacterial activity against Acinetobacter baumannii PR359 producing OXA-23 assessed as cefepime MIC at 8 ug/ml by broth microdilution method; format: functional; conditions: dose 8 µg/ml
[14] = test system: Klebsiella pneumoniae; assay: Synergistic antibacterial activity against Klebsiella pneumoniae 1354/2241 producing KPC-3 assessed as cefepime MIC at 4 ug/ml by broth microdilution method; format: functional; conditions: dose 4 µg/ml; outline: as §1
[15] = test system: Acinetobacter baumannii; assay: Synergistic antibacterial activity against Acinetobacter baumannii PR363 producing OXA-23 assessed as cefepime MIC at 4 ug/ml by broth microdilution method; format: functional; conditions: dose 4 µg/ml
[16] = test system: Escherichia coli; assay: Synergistic antibacterial activity against Escherichia coli DH10B transfected with pBR322-catI-KPC-2 assessed as meropenem MIC at 8 ug/ml by broth microdilution method; format: functional; conditions: dose 8 µg/ml; outline: as §1
[17] = test system: Acinetobacter baumannii; assay: Synergistic antibacterial activity against ADC deleted Acinetobacter baumannii transfected with pWH1266 producing OXA-24/40 assessed as cefepime MIC at 8 ug/ml by broth microdilution method; format: functional; conditions: dose 8 µg/ml
[18] = test system: Acinetobacter baumannii; assay: Synergistic antibacterial activity against Acinetobacter baumannii PR319 producing OXA-23/24/40 assessed as meropenem MIC at 8 ug/ml by broth microdilution method; format: functional; conditions: dose 8 µg/ml
[19] = test system: Acinetobacter baumannii; assay: Synergistic antibacterial activity against Acinetobacter baumannii PR476 producing OXA-24/40 assessed as cefepime MIC at 8 ug/ml by broth microdilution method; format: functional; conditions: dose 8 µg/ml
[20] = test system: Escherichia coli; assay: Synergistic antibacterial activity against Escherichia coli DH10B transfected with pBC SK (-) KPC-3 assessed as cefepime MIC at 4 ug/ml by broth microdilution method; format: functional; conditions: dose 4 µg/ml
[21] = test system: Klebsiella pneumoniae; assay: Synergistic antibacterial activity against Klebsiella pneumoniae 972/1910 producing KPC-3 assessed as cefepime MIC at 4 ug/ml by broth microdilution method; format: functional; conditions: dose 4 µg/ml
[22] = test system: Acinetobacter baumannii; assay: Synergistic antibacterial activity against Acinetobacter baumannii PR448 producing OXA-23 assessed as meropenem MIC at 8 ug/ml by broth microdilution method; format: functional; conditions: dose 8 µg/ml
[23] = test system: Klebsiella pneumoniae; assay: Synergistic antibacterial activity against Klebsiella pneumoniae 1108/1989 producing KPC-3 assessed as meropenem MIC at 8 ug/ml by broth microdilution method; format: functional; conditions: dose 8 µg/ml; outline: as §1
[24] = test system: Escherichia coli; assay: Synergistic antibacterial activity against Escherichia coli DH10B transfected with pBC SK (-) PDC-3 assessed as meropenem MIC at 8 ug/ml by broth microdilution method; format: functional; conditions: dose 8 µg/ml; outline: as §1
[25] = Inhibition of bacteria ADC-7 assessed as apparent inhibition constant using nitrocefin as substrate
[26] = test system: Acinetobacter baumannii; assay: Synergistic antibacterial activity against Acinetobacter baumannii PR323 producing OXA-24/40 assessed as cefepime MIC at 8 ug/ml by broth microdilution method; format: functional; conditions: dose 8 µg/ml
[27] = test system: Klebsiella pneumoniae; assay: Synergistic antibacterial activity against Klebsiella pneumoniae 1084/1957 producing KPC-3 assessed as meropenem MIC at 4 ug/ml by broth microdilution method; format: functional; conditions: dose 4 µg/ml; outline: as §1
[28] = test system: Klebsiella pneumoniae; assay: Synergistic antibacterial activity against Klebsiella pneumoniae 1315/2198 producing KPC-3 assessed as cefepime MIC at 4 ug/ml by broth microdilution method; format: functional; conditions: dose 4 µg/ml; outline: as §1
[29] = test system: Bacteria; assay: Inhibition of bacteria PDC-3 assessed as half life using nitrocefin as substrate
[30] = test system: Acinetobacter baumannii; assay: Synergistic antibacterial activity against Acinetobacter baumannii PR420 producing OXA-23/24/40 assessed as meropenem MIC at 4 ug/ml by broth microdilution method; format: functional; conditions: dose 4 µg/ml
[31] = test system: Acinetobacter baumannii; assay: Synergistic antibacterial activity against Acinetobacter baumannii PR440 producing OXA-23/24/40 assessed as meropenem MIC at 4 ug/ml by broth microdilution method; format: functional; conditions: dose 4 µg/ml
[32] = test system: Escherichia coli; assay: Synergistic antibacterial activity against Escherichia coli DH10B transfected with pBC SK (-) KPC-2 assessed as meropenem MIC at 8 ug/ml by broth microdilution method; format: functional; conditions: dose 8 µg/ml
[33] = test system: Acinetobacter baumannii; assay: Synergistic antibacterial activity against Acinetobacter baumannii PR448 producing OXA-23 assessed as cefepime MIC at 8 ug/ml by broth microdilution method; format: functional; conditions: dose 8 µg/ml
Outline: (§2)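 Broth microdilution per CLSI guidelines in frozen panels. Test compound held at fixed 8 mg/L while the partner β-lactam concentration was increased. Run in triplicate; modal MIC reported.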

[34] = test system: Escherichia coli; assay: Synergistic antibacterial activity against Escherichia coli DH10B assessed as cefepime MIC at 8 ug/ml by broth microdilution method; format: functional; conditions: dose 8 µg/ml
[35] = test system: Acinetobacter baumannii; assay: Synergistic antibacterial activity against Acinetobacter baumannii PR359 producing OXA-23 assessed as meropenem MIC at 8 ug/ml by broth microdilution method; format: functional; conditions: dose 8 µg/ml; outline: as §2
[36] = test system: Klebsiella pneumoniae; assay: Synergistic antibacterial activity against Klebsiella pneumoniae 1398/2291 producing KPC-3 assessed as cefepime MIC at 4 ug/ml by broth microdilution method; format: functional; conditions: dose 4 µg/ml; outline: as §1
[37] = test system: Bacteria; assay: Inhibition of bacteria PDC-3 assessed as second order rate constant K2/K using nitrocefin as substrate
[38] = test system: Klebsiella pneumoniae; assay: Synergistic antibacterial activity against Klebsiella pneumoniae NY BS producing OXA-232 assessed as cefepime MIC at 4 ug/ml by broth microdilution method; format: functional; conditions: dose 4 µg/ml
[39] = test system: Pseudomonas aeruginosa; assay: Synergistic antibacterial activity against Pseudomonas aeruginosa 715 assessed as meropenem MIC at 4 ug/ml by broth microdilution method; format: functional; conditions: dose 4 µg/ml

| SMILES | MIC [1] [µg/mL] | MIC [2] [µg/mL] | MIC [3] [µg/mL] | MIC [4] [µg/mL] | MIC [5] [µg/mL] | MIC [6] [µg/mL] | MIC [7] [µg/mL] | MIC [8] [µg/mL] | MIC [9] [µg/mL] | MIC [10] [µg/mL] | MIC [11] [µg/mL] | MIC [12] [µg/mL] | MIC [13] [µg/mL] | MIC [14] [µg/mL] | MIC [15] [µg/mL] | MIC [16] [µg/mL] | MIC [17] [µg/mL] | MIC [18] [µg/mL] | MIC [19] [µg/mL] | MIC [20] [µg/mL] | further results |
| --- | --- | --- | --- | --- | --- | --- | --- | --- | --- | --- | --- | --- | --- | --- | --- | --- | --- | --- | --- | --- | --- |
| O=C(NNC(=O)[C@@H]1CC[C@@H]2CN1C(=O)N2OS(=O)(=O)O)[C@@H]1CCCNC1 [ZIDEBACTAM] | ≤ 0.12 | ≤ 0.12 | ≤ 0.12 | > 16 | 16 | 16 | ≤ 0.12 | 16 | 16 | 16 | ≤ 0.12 | > 16 | 16 | ≤ 0.12 | 8 | ≤ 0.12 | 16 | > 16 | 2 | ≤ 0.12 | MIC [21]: ≤ 0.12 µg/mL; MIC [22]: > 16 µg/mL; MIC [23]: ≤ 0.12 µg/mL; MIC [24]: ≤ 0.12 µg/mL; Ki [25]: 2300 nM; MIC [26]: 4 µg/mL; MIC [27]: ≤ 0.12 µg/mL; MIC [28]: ≤ 0.12 µg/mL; T1/2 [29]: 3.3 min; MIC [30]: > 16 µg/mL; MIC [31]: > 16 µg/mL; MIC [32]: ≤ 0.12 µg/mL; MIC [33]: 8 µg/mL; MIC [34]: ≤ 0.12 µg/mL; MIC [35]: > 16 µg/mL; MIC [36]: ≤ 0.12 µg/mL; K [37]: 4.8 10^5/M/s; MIC [38]: ≤ 0.12 µg/mL |
| O=C(NNC(=O)[C@@H]1CC[C@@H]2CN1C(=O)N2OS(=O)(=O)O)[C@@H]1CCNC1 | > 16 | ≤ 0.12 | ≤ 0.12 | > 16 | 16 | 0.5 | ≤ 0.12 | 4 | 16 | 16 | ≤ 0.12 | > 16 | 16 | ≤ 0.12 | 8 | ≤ 0.12 | 16 | > 16 | 2 | ≤ 0.12 | MIC [21]: ≤ 0.12 µg/mL; MIC [22]: > 16 µg/mL; MIC [23]: ≤ 0.12 µg/mL; MIC [24]: ≤ 0.12 µg/mL; Ki [25]: 3700 nM; MIC [26]: 8 µg/mL; MIC [27]: ≤ 0.12 µg/mL; MIC [28]: ≤ 0.12 µg/mL; T1/2 [29]: 2.9 min; MIC [30]: > 16 µg/mL; MIC [31]: > 16 µg/mL; MIC [32]: ≤ 0.12 µg/mL; MIC [33]: 8 µg/mL; MIC [34]: ≤ 0.12 µg/mL; MIC [35]: > 16 µg/mL; MIC [36]: ≤ 0.12 µg/mL; K [37]: 6.3 10^5/M/s; MIC [38]: ≤ 0.12 µg/mL |
| N#C[C@@H]1CC[C@@H]2CN1C(=O)N2OS(=O)(=O)[O-].[Na+] | ≤ 0.12 | 0.25 | 1 | 8 | 8 | > 16 | ≤ 0.12 | > 16 | 16 | 16 | ≤ 0.12 | 16 | 8 | ≤ 0.12 | 8 | ≤ 0.12 | 16 | > 16 | 2 | ≤ 0.12 | MIC [21]: 0.25 µg/mL; MIC [22]: 1 µg/mL; MIC [23]: ≤ 0.12 µg/mL; MIC [24]: ≤ 0.12 µg/mL; MIC [39]: 16 µg/mL; MIC [26]: > 16 µg/mL; MIC [27]: ≤ 0.12 µg/mL; MIC [28]: 0.25 µg/mL; T1/2 [29]: 4.1 min; MIC [30]: 16 µg/mL; MIC [31]: 4 µg/mL; MIC [32]: ≤ 0.12 µg/mL; MIC [33]: 4 µg/mL; MIC [34]: ≤ 0.12 µg/mL; MIC [35]: 4 µg/mL; MIC [36]: ≤ 0.12 µg/mL; K [37]: 2.3 10^4/M/s; MIC [38]: 0.5 µg/mL |

From ChEMBL document CHEMBL5247575 (J Med Chem, 2018)
